Results taken from ChEMBL document CHEMBL4480406, “Discovery of an SSTR2-Targeting Maytansinoid Conjugate (PEN-221) with Potent Activity in Vitro and in Vivo” (J Med Chem, 2019).
Active and inactive are the calls of the source. The calls are words filed in the database; no cut-off is given here.

How the values were obtained:
[1] = target: T1, Somatostatin receptor type 2 (Homo sapiens, UniProt P30874); experiment: Displacement of [125I]somatostatin from human SSTR2 expressed in CHO-K1 cell membranes after 240 mins
Outline: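 Membranes from CHO-K1 cells stably expressing human SSTR2, prepared in modified HEPES pH 7.4. Nonspecific binding was defined with 1 µM somatostatin. Bound ligand was measured by filtration, 3 washes and counting. Six test concentrations were run, top 10 nM, in five-fold dilutions.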

NCI-H524 [2] = experiment: Cytotoxicity in human NCI-H524 cells pre-incubated for 2 hrs followed by compound wash out and subsequently incubated for 70 hrs by Cell Titer Glo assay; assay type: functional, cell-based
Outline: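 Cells were then spun, washed with fresh medium, resuspended and grown a further 70 h. Proliferation was read by CellTiter-Glo luminescence, and % inhibition calculated relative to vehicle. IC50 came from a four-parameter nonlinear fit.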

[3] = target: T1, Somatostatin receptor type 2; experiment: Binding affinity to human SSTR2 expressed in CHO-K1 cells assessed as induction of SSTR2 internalization after 4 hrs by chemiluminescent assay; assay type: cell-based
[4] = Half life of the compound in phosphate buffer at 1 mM in presence of GSH by LC-MS/MS analysis; assay type: physicochemical; settings: phosphate buffer with GSH
Outline: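 Conjugate, added from a 1 mM methanol stock, was incubated in 5 mM GSH at 37 °C. Aliquots taken from 30 min to 6 h were quenched into N-ethyl maleimide in 1% ethanol, and remaining parent conjugate was measured by LC-MS/MS.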

[5] = Half life in Beagle dog at 0.1 mg/kg, iv; assay type: ADME, organism-based, Canis lupus familiaris; settings: in vivo
[6] = Cmax in Beagle dog at 0.1 mg/kg, iv; assay type: ADME, organism-based, Canis lupus familiaris; parameters: dose 0.1 mg/kg, route intravenous; settings: in vivo
[7] = AUC (0 to 6 hrs) in Beagle dog at 0.1 mg/kg, iv; assay type: ADME, organism-based, Canis lupus familiaris; parameters: dose 0.1 mg/kg, time < 6 hr, route intravenous; settings: in vivo
[8] = Clearance in Beagle dog at 0.1 mg/kg, iv; assay type: ADME, organism-based, Canis lupus familiaris; settings: in vivo
NCI-H69 [9] = experiment: Antitumor activity against human NCI-H69 cells xenografted in CrTac:NCr-Foxn1nu mouse assessed as tumor regression at 2 mg/kg, iv measured up to 40 days; assay type: functional
Outline: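 Female athymic nude mice were implanted subcutaneously in the right flank with 2.5 × 10^6 NCI-H69 cells (RPMI 1640/10% FBS culture) in media:Matrigel (1:1). At 150-250 mm3, mice were randomized into groups of 10. Compound in 10% propylene glycol in 5 mM citrate buffer (pH=4) was given by tail-vein i.v. injection on indicated days. Tumor volume was measured by calipers as (w2 × l)/2, reported as mean ± SEM.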

[10] = Toxicity in CrTac:NCr-Foxn1nu mouse xenografted with human NCI-H69 cells assessed as body weight loss at 2 mg/kg, iv measured up to 40 days; assay type: organism-based; settings: in vivo, 960 h
NCI-H524 [11] = experiment: Cytotoxicity in human NCI-H524 cells pre-incubated for 2 hrs in presence of 100 uM octreotide followed by compound wash out and subsequently incubated for 70 hrs by Cell Titer Glo assay; assay type: functional, cell-based
Outline: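 Octreotide receptor-blockade variant: NCI-H524 cells (5,000/well) were pretreated with octreotide acetate for 30 min, then given compound for 2 h in a ten-point three-fold series.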

[12] = target: Somatostatin receptor type 1 (Homo sapiens, UniProt P30872); experiment: Displacement of [125I]somatostatin from human SSTR1 expressed in CHO-K1 cell membranes after 120 mins
[13] = target: Somatostatin receptor type 3 (Homo sapiens, UniProt P32745); experiment: Displacement of [125I]somatostatin from human SSTR3 expressed in CHO-K1 cell membranes after 120 mins
[14] = target: Somatostatin receptor type 4 (Homo sapiens, UniProt P31391); experiment: Displacement of [125I]somatostatin from human SSTR4 expressed in CHO-K1 cell membranes after 120 mins
[15] = target: T2, Somatostatin receptor type 5 (Homo sapiens, UniProt P35346); experiment: Displacement of [125I]somatostatin from human SSTR5 expressed in CHO-K1 cell membranes after 120 mins
[16] = Apparent permeability from apical to basolateral side in human Caco2 cells; assay type: ADME, cell-based; settings: Caco-2
[17] = Antitumor activity against human HCC33 cells xenografted in CrTac:NCr-Foxn1nu mouse assessed as tumor regression at 1 mg/kg, iv measured up to 16 days; assay type: functional
Outline: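 Female athymic nude mice received subcutaneous right-flank implants in media:Matrigel (1:1): 2.5 × 10^6 HCC-33 cells (RPMI 1640/10% FBS) or 1 x 10^7 IMR-32 cells (EMEM/10% FBS). At 150-250 mm3, mice were randomized into groups of 10. Dosing was tail-vein i.v. on indicated days in 0.1% Solutol HS 15/5% mannitol/WFI. Caliper volume was (w2 × l)/2, reported as group mean ± SEM.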

IMR-32 = experiment: Antitumor activity against human IMR32 cells xenografted in CrTac:NCr-Foxn1nu mouse assessed as tumor regression at […], iv measured up to 20 days; assay type: functional
[18] = Drug uptake in tumor of CrTac:NCr-Foxn1nu mouse xenografted with human NCI-H69 cells assessed as DM1 level at 1 mg/kg, iv measured after 24 hrs by LC-MS/MS analysis relative to DM1 alone; assay type: ADME, organism-based, Neoplasm; settings: in vivo
Outline: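 NCI-H69 subcutaneous tumors of 250-600 mm3 in nude mice, groups of 3, dosed i.v. Free DM1 was given in 10% propylene glycol/WFI, conjugates in 10% propylene glycol/5 mM citrate pH 4. Tumors were excised at 24 h and homogenized 1:4 (w/v) in 0.1 M ammonium bicarbonate pH 8.0. Homogenate was reduced with TCEP in acetonitrile (15 min, 37 °C), capped with 0.2 M NEM (15 min, 37 °C), and DM1-NEM quantified by LC-MS/MS against standards in blank tumor homogenate. Values were normalized to DM1 dose.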

NCI-H69 [19] = experiment: Antitumor activity against human NCI-H69 cells xenografted in CrTac:NCr-Foxn1nu mouse assessed as tumor regression at 1.3 mg/kg, iv measured up to 40 days; assay type: functional, organism-based
Outline: (§1)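 Female athymic nude mice were implanted subcutaneously in the right flank with 2.5 × 10^6 NCI-H69 cells in medium/Matrigel 1:1. At 150-250 mm3, animals were randomized into groups of 10. Dosing was by tail-vein injection in 10% propylene glycol in 5 mM citrate pH 4 on the indicated days. Caliper volumes were calculated as (w2 × l)/2 and reported as mean ± SEM.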

[20] = target: T1, Somatostatin receptor type 2; experiment: Agonist activity at SSTR2 (unknown origin) assessed as effect on calcium flux incubated for 180 secs by FLIPR assay; assay type: functional
[21] = target: T1, Somatostatin receptor type 2; experiment: Antagonist activity at SSTR2 (unknown origin) assessed as effect on agonist-induced calcium flux incubated for 180 secs by FLIPR assay; assay type: functional
[22] = target: T2, Somatostatin receptor type 5; experiment: Agonist activity at SSTR5 (unknown origin) assessed as effect on calcium flux incubated for 180 secs by FLIPR assay; assay type: functional
[23] = target: T2, Somatostatin receptor type 5; experiment: Antagonist activity at SSTR5 (unknown origin) assessed as effect on agonist-induced calcium flux incubated for 180 secs by FLIPR assay; assay type: functional
NCI-H69 [24] = experiment: Antitumor activity against human NCI-H69 cells xenografted in CrTac:NCr-Foxn1nu mouse assessed as tumor regression at 0.7 mg/kg, iv measured up to 20 days; assay type: functional, organism-based; outline: as §1

T1 sequence (P30874 whole entry): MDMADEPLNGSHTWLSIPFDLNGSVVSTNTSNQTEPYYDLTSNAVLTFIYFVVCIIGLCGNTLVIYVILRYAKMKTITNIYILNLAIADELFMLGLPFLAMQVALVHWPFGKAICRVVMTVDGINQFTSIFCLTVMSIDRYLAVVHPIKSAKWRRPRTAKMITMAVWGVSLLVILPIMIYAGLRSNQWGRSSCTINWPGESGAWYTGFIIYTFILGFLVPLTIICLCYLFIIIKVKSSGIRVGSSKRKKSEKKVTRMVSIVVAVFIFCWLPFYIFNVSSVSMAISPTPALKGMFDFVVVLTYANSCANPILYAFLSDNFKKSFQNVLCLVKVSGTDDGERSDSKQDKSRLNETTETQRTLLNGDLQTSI
T2 sequence (P35346 whole entry): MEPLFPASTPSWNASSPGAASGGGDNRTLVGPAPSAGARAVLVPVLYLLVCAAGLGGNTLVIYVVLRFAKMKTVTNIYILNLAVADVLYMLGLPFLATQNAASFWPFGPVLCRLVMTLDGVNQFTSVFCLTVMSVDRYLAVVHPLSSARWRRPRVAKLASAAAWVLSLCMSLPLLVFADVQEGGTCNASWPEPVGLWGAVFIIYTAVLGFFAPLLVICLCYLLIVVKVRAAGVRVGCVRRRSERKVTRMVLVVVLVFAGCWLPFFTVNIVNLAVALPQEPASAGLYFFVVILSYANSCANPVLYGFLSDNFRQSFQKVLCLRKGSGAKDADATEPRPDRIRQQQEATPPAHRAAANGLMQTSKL
Somatostatin receptor type 3, sequence (P32745 whole entry): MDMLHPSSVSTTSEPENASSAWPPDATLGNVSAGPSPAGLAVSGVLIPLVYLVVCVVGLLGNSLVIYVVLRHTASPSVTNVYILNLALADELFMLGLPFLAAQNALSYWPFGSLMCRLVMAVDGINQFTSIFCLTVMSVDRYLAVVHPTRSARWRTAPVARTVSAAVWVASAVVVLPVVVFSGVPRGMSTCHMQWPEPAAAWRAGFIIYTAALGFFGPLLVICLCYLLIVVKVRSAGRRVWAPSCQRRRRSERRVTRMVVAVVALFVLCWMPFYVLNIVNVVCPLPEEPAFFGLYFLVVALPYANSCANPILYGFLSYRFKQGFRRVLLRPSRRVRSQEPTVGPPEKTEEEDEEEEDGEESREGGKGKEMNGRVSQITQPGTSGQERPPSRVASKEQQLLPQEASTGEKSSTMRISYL
Somatostatin receptor type 4, sequence (P31391 whole entry): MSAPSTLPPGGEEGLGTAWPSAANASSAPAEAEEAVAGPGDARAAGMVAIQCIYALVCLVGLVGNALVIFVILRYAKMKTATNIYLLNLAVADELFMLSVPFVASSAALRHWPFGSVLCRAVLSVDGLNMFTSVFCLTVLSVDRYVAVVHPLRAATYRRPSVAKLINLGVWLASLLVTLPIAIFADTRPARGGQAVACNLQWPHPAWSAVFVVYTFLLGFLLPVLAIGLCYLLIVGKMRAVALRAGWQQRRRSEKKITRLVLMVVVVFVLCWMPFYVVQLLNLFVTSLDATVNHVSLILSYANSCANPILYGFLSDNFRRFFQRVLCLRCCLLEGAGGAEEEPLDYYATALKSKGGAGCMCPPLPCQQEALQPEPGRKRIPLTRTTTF
Somatostatin receptor type 1, sequence (P30872 whole entry): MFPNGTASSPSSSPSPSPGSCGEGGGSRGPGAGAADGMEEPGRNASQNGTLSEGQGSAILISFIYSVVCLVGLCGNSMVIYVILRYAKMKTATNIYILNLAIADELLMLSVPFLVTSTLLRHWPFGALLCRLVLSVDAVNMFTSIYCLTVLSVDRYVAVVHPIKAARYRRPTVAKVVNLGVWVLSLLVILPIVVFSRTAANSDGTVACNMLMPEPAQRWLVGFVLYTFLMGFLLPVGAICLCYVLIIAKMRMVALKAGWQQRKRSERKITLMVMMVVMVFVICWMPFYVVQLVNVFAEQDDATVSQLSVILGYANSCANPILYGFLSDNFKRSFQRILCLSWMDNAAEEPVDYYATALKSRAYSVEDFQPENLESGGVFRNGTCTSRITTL

SMILES | Ki [1] [nM] | IC50 (NCI-H524 [2]) [nM] | EC50 [3] [nM] | half-life at 1000 µM [4] [min] | half-life [5] [min] | Cmax [6] [nM] | AUC(0-t) at 6 h [7] [µM·h] | clearance [8] [mL/min/kg] | Activity (NCI-H69 [9]) [%] | Activity [10] | IC50 (NCI-H524 [11]) [nM] | Drug uptake [18] | also measured
COc1cc2cc(c1Cl)N(C)C(=O)C[C@H](OC(=O)[C@H](C)N(C)C(=O)CCSSC[C@H](NC(=O)[C@@H]1CSSC[C@H](NC(=O)[C@H](N)Cc3ccccc3)C(=O)N[C@@H](Cc3ccc(O)cc3)C(=O)N[C@H](Cc3c[nH]c4ccccc34)C(=O)N[C@@H](CCCCN)C(=O)N[C@@H]([C@@H](C)O)C(=O)N1)C(N)=O)[C@@]1(C)O[C@H]1[C@H](C)[C@@H]1C[C@@](O)(NC(=O)O1)[C@H](OC)/C=C/C=C(\C)C2 | 0.022 | 10 | 1 | 10 | 140 | 708 | 0.47 | 1.66 | 100 | Non-Toxic | 910 | Active | Kd [12]: 310 nM; Kd [13]: 19.8 nM; Kd [14]: 5.48 µM; Kd [15]: 9.6 nM; Papp A→B [16]: 0.018 ×10⁻⁶ cm/s; Activity [17]: 100%; Activity (IMR-32): 100%; Activity (NCI-H69 [19]): Active; Activity [20]: Active; Activity [21]: Active; Activity [22]: Active; Activity [23]: Active
COc1cc2cc(c1Cl)N(C)C(=O)C[C@H](OC(=O)[C@H](C)N(C)C(=O)CCSSC[C@H](NC(=O)[C@@H]1CSSC[C@H](NC(=O)[C@H](N)Cc3ccccc3)C(=O)N[C@@H](Cc3ccc(O)cc3)C(=O)N[C@H](Cc3c[nH]c4ccccc34)C(=O)N[C@@H](CCCCNC(=O)NCCCCCCN)C(=O)N[C@@H]([C@@H](C)O)C(=O)N1)C(N)=O)[C@@]1(C)O[C@H]1[C@H](C)[C@@H]1C[C@@](O)(NC(=O)O1)[C@H](OC)/C=C/C=C(\C)C2 | 3350 | 581 |  |  |  |  |  |  |  |  | 644 |  | Activity (NCI-H69 [24]): inactive
COc1cc2cc(c1Cl)N(C)C(=O)C[C@H](OC(=O)[C@H](C)N(C)C(=O)CCSSC(C)(C)[C@H](NC(=O)[C@@H]1CSSC[C@H](NC(=O)[C@H](N)Cc3ccccc3)C(=O)N[C@@H](Cc3ccc(O)cc3)C(=O)N[C@H](Cc3c[nH]c4ccccc34)C(=O)N[C@@H](CCCCN)C(=O)N[C@@H]([C@@H](C)O)C(=O)N1)C(N)=O)[C@@]1(C)O[C@H]1[C@H](C)[C@@H]1C[C@@](O)(NC(=O)O1)[C@H](OC)/C=C/C=C(\C)C2 | 0.015 | 8 |  | 56.8 | 82.8 | 867 | 0.769 | 1.09 | 100 | Non-Toxic | 1040 |  | 
CO[C@H]1C(=O)[C@]2(C)[C@@H](OC)C[C@H]3OC[C@@]3(OC(C)=O)[C@H]2[C@H](OC(=O)c2ccccc2)[C@]2(O)C[C@H](OC(=O)[C@H](OC(=O)OCCSSC[C@H](NC(=O)[C@@H]3CSSC[C@H](NC(=O)[C@H](N)Cc4ccccc4)C(=O)N[C@@H](Cc4ccc(O)cc4)C(=O)N[C@H](Cc4c[nH]c5ccccc45)C(=O)N[C@@H](CCCCN)C(=O)N[C@@H]([C@@H](C)O)C(=O)N3)C(N)=O)[C@@H](NC(=O)OC(C)(C)C)c3ccccc3)C(C)=C1C2(C)C | 0.97 | 7 | 11 |  |  |  |  |  |  |  | 14 |  | 
COc1cc2cc(c1Cl)N(C)C(=O)C[C@H](OC(=O)[C@H](C)N(C)C(=O)CCSSCCOc1ccc(C[C@@H](N)C(=O)N[C@H]3CSSC[C@@H](C(=O)N[C@H](C(=O)O)[C@@H](C)O)NC(=O)[C@H]([C@@H](C)O)NC(=O)[C@H](CCCCN)NC(=O)[C@@H](Cc4c[nH]c5ccccc45)NC(=O)[C@H](Cc4ccc(O)cc4)NC3=O)cc1)[C@@]1(C)O[C@H]1[C@H](C)[C@@H]1C[C@@](O)(NC(=O)O1)[C@H](OC)/C=C/C=C(\C)C2 | 0.015 | 15 |  |  |  |  |  |  |  |  | 198 | Active | 
